Data on 21 compounds can be found in ChEMBL document CHEMBL4480362, “Design and synthesis of DNA-intercalative naphthalimide-benzothiazole/cinnamide derivatives: cytotoxicity evaluation and topoisomerase-IIα inhibition” (Medchemcomm, 2019).

The test system of one test is A549. In words: Cytotoxicity against human A549 cells assessed as reduction in cell viability after 48 hrs by MTT assay. The settings on record: A549, 48 h. The class given is functional, cell-based. The gist of the method:
(§1)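 Cell lines from NCCS were grown in DMEM with 10% FBS, penicillin and streptomycin at 37 °C, 5% CO2. Cells were seeded, left 24 h, then exposed to compound for 48 h. MTT (5 mg/ml stock) was added for 4 h. Formazan was dissolved in DMSO and absorbance read at 570 nm.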
For orientation: Tetrazolium assays rely on reduction of a dye to a coloured formazan, in cell work by metabolically active cells.

The subject of another test is MCF7. The test can be described thus: Cytotoxicity against human MCF7 cells assessed as reduction in cell viability after 48 hrs by MTT assay. Conditions: MCF7, 48 h. The class given is functional, cell-based. An outline of the steps:
as §1

The next test concerns HT-29. In words: Cytotoxicity against human HT-29 cells assessed as reduction in cell viability after 48 hrs by MTT assay. The class given is functional, cell-based. The settings on record: HT-29, 48 h. An outline of the steps: as §1
Test [1] addresses DNA topoisomerase 2-alpha (Homo sapiens) (UniProt P11388). The test can be described thus: Inhibition of topoisomerase 2 (unknown origin) assessed as reduction in decatenation of kinetoplast DNA at 100 uM incubated for 30 mins by ethidium bromide staining based gel electrophoresis method.
For test [2], the system named is Calf thymus DNA. The test can be described thus: Binding affinity to calf thymus DNA assessed as hyperchromicity at 15 to 30 uM by CD spectroscopic method. The settings on record: Bos taurus. In kind it is nucleic-acid assay. An outline of the steps:
(§2)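 CD spectra recorded from 225 to 325 nm with about 15 × 10^-6 M CT DNA. Compound:DNA molar ratios were 1:0 and 1:1, in 100 mM TE (pH 7.0) at 25 °C. Each spectrum is the average of three scans.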

The test system of test [3] is Calf thymus DNA. The test can be described thus: Binding affinity to calf thymus DNA assessed as increase in emission peak intensity at 10 uM by fluorescence spectroscopic method. The settings on record: Bos taurus. The class given is nucleic-acid assay. An outline of the steps:
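Compound held constant at 10 µM and titrated with CT DNA added in multiples of 0.5 µM, at 25 °C in a 1 cm quartz cuvette. Excitation at 350 nm; emission recorded from 355 to 500 nm after each addition. Spectra are averages of three scans.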

Test [4] relates to Calf thymus DNA. In words: Binding affinity to calf thymus DNA assessed as bathochromic shift at 25 uM by UV-vis spectra method. In kind it is nucleic-acid assay. Conditions: Bos taurus. The gist of the method:
(§3)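 CT DNA titrated into a cuvette holding about 25 µM hybrid in 100 mM TE (pH 7.0), at 25 °C with a 1 cm quartz cell. The compound stock was in DMSO, diluted into buffer. DNA was added stepwise until the hybrid absorption band stayed at a fixed wavelength. Solutions were prepared fresh the same day.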

In test [5] the test system is Calf thymus DNA. In words: Binding affinity to calf thymus DNA assessed as absorption band formation at 25 uM by UV-vis spectra method. In kind it is nucleic-acid assay. The settings on record: Bos taurus. An outline of the steps: as §3
In test [6] the test system is Calf thymus DNA. In words: Binding affinity to calf thymus DNA assessed as positive band formation at 15 to 30 uM by CD spectroscopic method. In kind it is nucleic-acid assay. Conditions: Bos taurus. The gist of the method:
as §2

In test [7] the test system is Calf thymus DNA. In words: Binding affinity to calf thymus DNA assessed as change in viscosity at 15 uM by ethidium bromide staining-based method. In kind it is nucleic-acid assay. The settings on record: Bos taurus.
In test [8] the test system is Panel NCI-60 (60 carcinoma cell lines). The test can be described thus: Growth inhibition of human NCI60 cells after 72 hrs by SRB assay. The class given is functional.
Test [9] deals with Calf thymus DNA. The test can be described thus: Binding affinity to calf thymus DNA assessed as hypochromic shift formation at 25 uM by UV-vis spectra method. The class given is nucleic-acid assay. Conditions: Bos taurus. The gist of the method: as §3

Activity calls are given as the source filed them. The calls are words filed in the database; no cut-off is given here.

By IC50 is commonly meant the point on the concentration scale where inhibition reaches its midpoint. One may read the GI50 as the concentration that inhibits growth by half. A lower GI50 goes with greater sensitivity of the cells.

Chain of DNA topoisomerase 2-alpha (Homo sapiens) (P11388 whole entry): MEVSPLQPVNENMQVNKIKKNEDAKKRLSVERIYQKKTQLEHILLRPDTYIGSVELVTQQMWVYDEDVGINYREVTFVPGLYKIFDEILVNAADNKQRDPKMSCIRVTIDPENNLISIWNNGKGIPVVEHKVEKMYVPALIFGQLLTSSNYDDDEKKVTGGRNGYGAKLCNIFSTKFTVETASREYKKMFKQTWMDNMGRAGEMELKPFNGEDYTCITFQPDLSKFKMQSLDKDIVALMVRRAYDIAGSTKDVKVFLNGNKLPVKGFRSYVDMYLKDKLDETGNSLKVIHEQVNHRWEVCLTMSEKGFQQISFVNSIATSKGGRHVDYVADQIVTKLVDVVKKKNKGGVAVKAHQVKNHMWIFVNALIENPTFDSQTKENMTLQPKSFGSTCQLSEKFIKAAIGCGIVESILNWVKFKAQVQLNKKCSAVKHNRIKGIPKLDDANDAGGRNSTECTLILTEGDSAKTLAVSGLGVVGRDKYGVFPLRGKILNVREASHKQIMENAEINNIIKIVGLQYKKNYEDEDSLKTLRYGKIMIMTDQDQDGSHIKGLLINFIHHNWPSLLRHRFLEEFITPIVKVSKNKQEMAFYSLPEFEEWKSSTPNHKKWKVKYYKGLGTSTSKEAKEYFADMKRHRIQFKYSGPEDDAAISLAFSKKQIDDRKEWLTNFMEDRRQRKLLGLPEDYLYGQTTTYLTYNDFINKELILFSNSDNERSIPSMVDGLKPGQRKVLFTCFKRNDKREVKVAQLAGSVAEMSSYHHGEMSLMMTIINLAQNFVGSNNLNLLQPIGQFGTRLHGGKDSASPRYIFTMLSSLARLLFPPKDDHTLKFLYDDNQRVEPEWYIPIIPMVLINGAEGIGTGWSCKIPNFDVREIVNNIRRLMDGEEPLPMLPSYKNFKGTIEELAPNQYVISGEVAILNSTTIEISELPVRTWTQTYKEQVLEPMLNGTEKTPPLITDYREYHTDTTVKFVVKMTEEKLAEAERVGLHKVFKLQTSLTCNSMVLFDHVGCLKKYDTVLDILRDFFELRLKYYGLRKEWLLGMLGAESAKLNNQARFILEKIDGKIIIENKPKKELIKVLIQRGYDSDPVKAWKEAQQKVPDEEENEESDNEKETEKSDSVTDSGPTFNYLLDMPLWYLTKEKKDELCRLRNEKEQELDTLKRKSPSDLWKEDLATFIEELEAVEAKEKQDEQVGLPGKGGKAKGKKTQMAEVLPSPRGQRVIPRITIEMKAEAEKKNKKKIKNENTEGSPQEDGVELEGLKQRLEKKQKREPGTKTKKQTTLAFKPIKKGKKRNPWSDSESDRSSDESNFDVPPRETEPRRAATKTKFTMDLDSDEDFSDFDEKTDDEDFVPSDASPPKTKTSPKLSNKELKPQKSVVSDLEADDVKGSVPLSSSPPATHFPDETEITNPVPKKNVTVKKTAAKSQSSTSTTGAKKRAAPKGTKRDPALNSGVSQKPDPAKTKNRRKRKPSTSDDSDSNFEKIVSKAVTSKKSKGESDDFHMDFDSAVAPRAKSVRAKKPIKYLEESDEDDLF

As to `O=C(/C=C/c1cc(F)c(F)c(F)c1)N1CCN(CCN2C(=O)c3cccc4cccc(c34)C2=O)CC1`, the results for the half-maximal inhibitory concentration (IC50) in the test on A549, with MCF7 and in the test on HT-29 were 14.8 µM, 19.5 µM and 13.8 µM, respectively.
The like results for `O=C(/C=C/c1cccc(C(F)(F)F)c1)N1CCN(CCN2C(=O)c3cccc4cccc(c34)C2=O)CC1` were, in that order, 19.7 µM, 26.4 µM and 17 µM.
For `COc1ccc(/C=C/C(=O)N2CCN(CCN3C(=O)c4cccc5cccc(c45)C3=O)CC2)c(OC)c1`, the figures for the IC50 in the test with A549, in the test on MCF7 and with HT-29 were 27.2 µM, 28.7 µM and 23.9 µM, respectively.
For `O=C(/C=C/c1cc(F)cc(F)c1)N1CCN(CCN2C(=O)c3cccc4cccc(c34)C2=O)CC1`, in that order: 6.41 µM, 13.7 µM and 8.39 µM.
For `O=C(/C=C/c1cc(F)ccc1F)N1CCN(CCN2C(=O)c3cccc4cccc(c34)C2=O)CC1`, in that order: 6.39 µM, 11.2 µM and 4.18 µM.
The like results for `O=C(/C=C/c1ccc(F)c(F)c1)N1CCN(CCN2C(=O)c3cccc4cccc(c34)C2=O)CC1` were, in that order, 18.4 µM, 28.3 µM and 13.4 µM.
In the case of `CN(C)CCN1C(=O)c2cccc3cc(N)cc(c23)C1=O` [AMONAFIDE], the figures for the IC50 in the test on A549, with MCF7 and in the test on HT-29 were 7.76 µM, 4.05 µM and 5.46 µM, respectively. Moreover, the inhibition result in [1] is “inactive”.
As for `CCOc1ccc2nc(NC(=O)CN3CCN(CCN4C(=O)c5cccc6cccc(c56)C4=O)CC3)sc2c1`, the figures for the IC50 in the test on A549, in the test on MCF7 and with HT-29 were 16.6 µM, 17.4 µM and 11.1 µM, respectively.
For `O=C(/C=C/c1ccc(F)cc1F)N1CCN(CCN2C(=O)c3cccc4cccc(c34)C2=O)CC1`, in that order: 16.2 µM, 23.5 µM and 17.4 µM.
For `Cc1ccc2nc(NC(=O)CN3CCN(CCN4C(=O)c5cccc6cccc(c56)C4=O)CC3)sc2c1`, in that order: 8.07 µM, 15 µM and 4.07 µM.
With `CN(C)c1ccc(/C=C/C(=O)N2CCN(CCN3C(=O)c4cccc5cccc(c45)C3=O)CC2)cc1`, the IC50 with A549 amounted to 8.26 µM; with MCF7 it was 13.1 µM; in the test on HT-29 it was 4.01 µM.
Consider `COc1cccc(/C=C/C(=O)N2CCN(CCN3C(=O)c4cccc5cccc(c45)C3=O)CC2)c1`, for which the IC50 was 21.7 µM with A549, 34.1 µM with MCF7 and 15.6 µM in the test on HT-29. In the test on Calf thymus DNA [2], the outcome was Active.
As for `Cc1cc2nc(NC(=O)CN3CCN(CCN4C(=O)c5cccc6cccc(c56)C4=O)CC3)sc2cc1C`, the half-maximal inhibitory concentration (IC50) with A549 is 6.2 µM; in the test with MCF7, 12.6 µM; in the test on HT-29, 4.98 µM.
For `O=C(CN1CCN(CCN2C(=O)c3cccc4cccc(c34)C2=O)CC1)Nc1nc2ccccc2s1`, in that order: 14.8 µM, 26.5 µM and 10.8 µM.
Turning to `O=C(CN1CCN(CCN2C(=O)c3cccc4cccc(c34)C2=O)CC1)Nc1ccc2ncsc2c1`, the outcome with Calf thymus DNA [3], in the test on Calf thymus DNA [5], in the test with Calf thymus DNA [6], in the test on Calf thymus DNA [7] and in the test on Calf thymus DNA [2] was Active. Besides, the Activity in the test on Calf thymus DNA [4] came out at 2 nm. Besides, the IC50 in the test with A549 amounted to 4.07 µM; with MCF7, 7.91 µM; in the test on HT-29, 3.72 µM. In addition, the inhibition result in [1] was “Active”. The compound further returned a GI50 in test [8] of 1.38 to 43.3 µM.
Turning to `O=C(/C=C/c1ccccc1)N1CCN(CCN2C(=O)c3cccc4cccc(c34)C2=O)CC1`, the result with Calf thymus DNA [3] and with Calf thymus DNA [2] was Active. The values for the IC50 with A549, in the test on MCF7 and in the test with HT-29 were 21.9 µM, 22.9 µM and 16 µM, respectively. Besides, in test [1], the inhibition result is “inactive”. Moreover, in the test with Calf thymus DNA [7], the result was inactive.
Consider `Cc1nc2ccc(NC(=O)CN3CCN(CCN4C(=O)c5cccc6cccc(c56)C4=O)CC3)cc2s1`, for which the outcome in the test on Calf thymus DNA [3], with Calf thymus DNA [9], in the test with Calf thymus DNA [6], with Calf thymus DNA [7] and in the test on Calf thymus DNA [2] was Active. The IC50 with A549 came out at 3.89 µM; with MCF7, 5.08 µM; in the test on HT-29, 3.47 µM. The inhibition result in test [1] is “Active”. The compound also returned a GI50 in test [8] of 1.19 to 14.1 µM.
`CCOc1ccc(/C=C/C(=O)N2CCN(CCN3C(=O)c4cccc5cccc(c45)C3=O)CC2)cc1`: the IC50 in the test with A549 came out at 19.4 µM; in the test with MCF7, 28.9 µM; in the test on HT-29 it was 12 µM.
Consider `O=C(/C=C/c1ccc2c(c1)OCO2)N1CCN(CCN2C(=O)c3cccc4cccc(c34)C2=O)CC1`, for which the outcome in the test with Calf thymus DNA [3], in the test on Calf thymus DNA [9], in the test on Calf thymus DNA [5], with Calf thymus DNA [6] and with Calf thymus DNA [7] was Active. Moreover, the figures for the IC50 in the test on A549, with MCF7 and in the test with HT-29 were 4.79 µM, 18 µM and 3.8 µM, respectively. In test [1], the inhibition entry was “Active”.
Consider `COc1ccc(/C=C/C(=O)N2CCN(CCN3C(=O)c4cccc5cccc(c45)C3=O)CC2)cc1O`, for which the concentration for half-maximal inhibition (IC50) with A549 turned out to be 14.2 µM; with MCF7 it was 13.7 µM; with HT-29, 10.3 µM.
The like results for `COc1ccc2nc(NC(=O)CN3CCN(CCN4C(=O)c5cccc6cccc(c56)C4=O)CC3)sc2c1` were, in that order, 4.76 µM, 7.94 µM and 4.22 µM.
